Experimental data: ChEMBL document CHEMBL4196055, “Synthesis and biological evaluation of α-santonin derivatives as anti-hepatoma agents” (Eur J Med Chem, 2018)

Columns and labels:
HepG2 [1] = assay: Antiproliferative activity against human HepG2 cells at 10 uM after 24 hrs by CCK-8 assay relative to control; assay type: functional
In short: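 HepG-2 grown in DMEM with 10% FBS and penicillin/streptomycin (37 °C, 5% CO2). Seeded 2 × 10^5 cells/well for 24 h, then given a single 10 μM dose or 1% DMSO vehicle for 24 h. CCK-8 reagent for 1 h, A450 read, and percent inhibition calculated against untreated control cells.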

HepG2 [2] = assay: Antiproliferative activity against human HepG2 cells after 24 hrs by CCK-8 assay; assay type: functional, cell-based; conditions: HepG2, 24 h
In short: (§1)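 Cells in 10% FBS medium with penicillin/streptomycin at 37 °C, 5% CO2; HepG-2 in DMEM, QGY-7703, SMMC-7721 and QSG-7701 in RPMI 1640. Seeded 2 × 10^5 cells/well, grown 24 h, then exposed to five concentrations of compound or 1% DMSO vehicle for 24 h. CCK-8 added for 1 h, absorbance read at 450 nm; IC50 derived from the 5-dose data.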

QGY-7703 [3] = assay: Antiproliferative activity against human QGY7703 cells after 24 hrs by CCK-8 assay; assay type: functional, cell-based; conditions: QGY-7703, 24 h; in short: as §1
SMMC-7721 = assay: Antiproliferative activity against human SMMC7721 cells after 24 hrs by CCK-8 assay; assay type: functional, cell-based; conditions: SMMC-7721, 24 h; in short: as §1
[4] = Antiproliferative activity against human QSG7701 cells after 24 hrs by CCK-8 assay; assay type: cell-based; conditions: QSG7701, 24 h; in short: as §1
QGY-7703 [5] = assay: Induction of apoptosis in human QGY7703 cells assessed as early apoptotic cells at 5 uM after 24 hrs by Annexin-V FITC/propidium iodide staining based flow cytometric analysis (reference value: 0.8 to 1%); assay type: functional
In short: (§2)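 Assay in QGY-7703 cells kept in RPMI 1640 with 10% FBS. Seeded at 5 × 10^5 cells/well for 24 h, then treated for 24 h with 5, 10 or 15 μM compound, DMSO as control. Annexin V-FITC/PI staining for 15 min at room temperature in the dark, then immediate flow cytometry to count the apoptotic fractions.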

QGY-7703 [6] = assay: Induction of apoptosis in human QGY7703 cells assessed as late apoptotic cells at 5 uM after 24 hrs by Annexin-V FITC/propidium iodide staining based flow cytometric analysis (reference value: 4.1 to 4.3%); assay type: functional; in short: as §2
QGY-7703 [7] = assay: Induction of apoptosis in human QGY7703 cells assessed as necrotic cells at 5 uM after 24 hrs by Annexin-V FITC/propidium iodide staining based flow cytometric analysis (reference value: 0.6 to 0.7%); assay type: functional; in short: as §2
QGY-7703 [8] = assay: Induction of apoptosis in human QGY7703 cells assessed as viable cells at 5 uM after 24 hrs by Annexin-V FITC/propidium iodide staining based flow cytometric analysis (reference value: 94.2 to 94.3%); assay type: functional; conditions: QGY-7703, 24 h, read-out: Activity; in short: as §2
QGY-7703 [9] = assay: Induction of apoptosis in human QGY7703 cells assessed as early apoptotic cells at 10 uM after 24 hrs by Annexin-V FITC/propidium iodide staining based flow cytometric analysis (reference value: 0.8 to 1%); assay type: functional; in short: as §2
QGY-7703 [10] = assay: Induction of apoptosis in human QGY7703 cells assessed as late apoptotic cells at 10 uM after 24 hrs by Annexin-V FITC/propidium iodide staining based flow cytometric analysis (reference value: 4.1 to 4.3%); assay type: functional; in short: as §2
QGY-7703 [11] = assay: Induction of apoptosis in human QGY7703 cells assessed as necrotic cells at 10 uM after 24 hrs by Annexin-V FITC/propidium iodide staining based flow cytometric analysis (reference value: 0.6 to 0.7%); assay type: functional; in short: as §2
QGY-7703 [12] = assay: Induction of apoptosis in human QGY7703 cells assessed as viable cells at 10 uM after 24 hrs by Annexin-V FITC/propidium iodide staining based flow cytometric analysis (reference value: 94.2 to 94.3%); assay type: functional; conditions: QGY-7703, 24 h, read-out: Activity; in short: as §2
QGY-7703 [13] = assay: Induction of apoptosis in human QGY7703 cells assessed as early apoptotic cells at 15 uM after 24 hrs by Annexin-V FITC/propidium iodide staining based flow cytometric analysis (reference value: 0.8 to 1%); assay type: functional; in short: as §2
QGY-7703 [14] = assay: Induction of apoptosis in human QGY7703 cells assessed as late apoptotic cells at 15 uM after 24 hrs by Annexin-V FITC/propidium iodide staining based flow cytometric analysis (reference value: 4.1 to 4.3%); assay type: functional; in short: as §2
QGY-7703 [15] = assay: Induction of apoptosis in human QGY7703 cells assessed as necrotic cells at 15 uM after 24 hrs by Annexin-V FITC/propidium iodide staining based flow cytometric analysis (reference value: 0.6 to 0.7%); assay type: functional; in short: as §2
QGY-7703 [16] = assay: Induction of apoptosis in human QGY7703 cells assessed as viable cells at 15 uM after 24 hrs by Annexin-V FITC/propidium iodide staining based flow cytometric analysis (reference value: 94.2 to 94.3%); assay type: functional; conditions: QGY-7703, 24 h, read-out: Activity; in short: as §2

Structure (SMILES) | Activity (HepG2 [1]) [%] | IC50 (HepG2 [2]) [µM] | IC50 (QGY-7703 [3]) [µM] | IC50 (SMMC-7721) [µM] | IC50 [4] [µM] | other results
C=C1C(=O)O[C@@H]2C3=C(C)[C@@H](OC(=O)c4ccccc4)CC3[C@](C)(OC(C)=O)CC[C@@H]12 (some centres undefined) | 68.47 | 7.99 | 13 | 5.99 | > 100 | 
C=C1C(=O)O[C@@H]2C3=C(C)[C@@H](OC(=O)c4ccc(CCC)cc4)CC3[C@](C)(OC(C)=O)CC[C@@H]12 (some centres undefined) | 62.47 | 10.1 | 8.33 | 6.52 | 34.3 | 
C=C1C(=O)O[C@@H]2C3=C(C)[C@@H](OC(=O)/C=C/c4ccc(SC)cc4)CC3[C@](C)(OC(C)=O)CC[C@@H]12 (some centres undefined) | 36.24 |  |  |  |  | 
C=C1C(=O)O[C@@H]2C3=C(C)[C@@H](OC(=O)/C=C/c4ccc(Br)cc4)CC3[C@](C)(OC(C)=O)CC[C@@H]12 (some centres undefined) | 61.39 | 11.7 | 8.91 | 6.09 | 91.3 | 
C=C1C(=O)O[C@@H]2C3=C(C)[C@@H](OC(=O)/C=C/c4ccc(OCCC)cc4)CC3[C@](C)(OC(C)=O)CC[C@@H]12 (some centres undefined) | 47.78 |  |  |  |  | 
C=C1C(=O)O[C@@H]2C3=C(C)[C@@H](OC(=O)/C=C/c4ccc(OC)cc4)CC3[C@](C)(OC(C)=O)CC[C@@H]12 (some centres undefined) | 61.14 | 12.1 | 11.8 | 5.41 | > 100 | 
C=C1C(=O)O[C@@H]2C3=C(C)[C@@H](OC(=O)/C=C/c4ccc([N+](=O)[O-])cc4)CC3[C@](C)(OC(C)=O)CC[C@@H]12 (some centres undefined) | 42.67 |  |  |  |  | 
C=C1C(=O)O[C@@H]2C3=C(C)[C@@H](OC(=O)c4ccc(CC)cc4)CC3[C@](C)(OC(C)=O)CC[C@@H]12 (some centres undefined) | 42.33 |  |  |  |  | 
C=C1C(=O)O[C@@H]2C3=C(C)[C@@H](OC(=O)c4ccc(C)cc4)CC3[C@](C)(OC(C)=O)CC[C@@H]12 (some centres undefined) | 58.47 | 8.52 | 12.2 | 6.49 | > 100 | 
C=C1C(=O)O[C@@H]2C3=C(C)[C@@H](OC(=O)/C=C/c4ccc(C(F)(F)F)cc4)CC3[C@](C)(OC(C)=O)CC[C@@H]12 (some centres undefined) | 71.14 | 6.79 | 12.7 | 6.12 | 43.3 | 
C=C1C(=O)O[C@@H]2C3=C(C)[C@@H](OC(=O)c4ccc(C(C)(C)C)cc4)CC3[C@](C)(OC(C)=O)CC[C@@H]12 (some centres undefined) | 64.41 | 11.1 | 5.13 | 9.37 | 48.5 | 
C=C1C(=O)O[C@@H]2C3=C(C)[C@@H](OC(=O)c4ccc(F)cc4)CC3[C@](C)(OC(C)=O)CC[C@@H]12 (some centres undefined) | 78.61 | 6.2 | 6.78 | 4.97 | 39 | 
C=C1C(=O)O[C@@H]2C3=C(C)[C@@H](OC(=O)/C=C/c4ccccc4)CC3[C@](C)(OC(C)=O)CC[C@@H]12 (some centres undefined) | 56.11 | 16.2 | 18.8 | 6.43 | > 100 | 
O=c1[nH]cc(F)c(=O)[nH]1 [FLUOROURACIL] | 50.58 |  | 14.2 | 12.5 | 6.92 | Activity (QGY-7703 [5]): 10.7%; Activity (QGY-7703 [6]): 0.9%; Activity (QGY-7703 [7]): 0%; viability at 5 µM (QGY-7703 [8]): 88.4%; Activity (QGY-7703 [9]): 12.6%; Activity (QGY-7703 [10]): 11.1%; Activity (QGY-7703 [11]): 0.1%; viability at 10 µM (QGY-7703 [12]): 76.3%; Activity (QGY-7703 [13]): 23%; Activity (QGY-7703 [14]): 35.5%; Activity (QGY-7703 [15]): 0.4%; viability at 15 µM (QGY-7703 [16]): 41.1%
C=C1C(=O)O[C@@H]2C3=C(C)[C@@H](OC(=O)c4ccc(C(C)C)cc4)CC3[C@](C)(OC(C)=O)CC[C@@H]12 (some centres undefined) | 37.86 |  |  |  |  | 
C=C1C(=O)O[C@@H]2C3=C(C)[C@@H](OC(=O)/C=C/c4ccc(C)cc4)CC3[C@](C)(OC(C)=O)CC[C@@H]12 (some centres undefined) | 72.03 | 8.67 | 10.6 | 5.06 | > 100 | 
C=C1C(=O)O[C@@H]2C3=C(C)[C@@H](OC(=O)c4ccc(CCCC)cc4)CC3[C@](C)(OC(C)=O)CC[C@@H]12 (some centres undefined) | 67.53 | 10.3 | 7.2 | 7.46 | 45.1 | 
C=C1C(=O)O[C@@H]2C3=C(C)[C@@H](OC(=O)c4ccc(C#N)cc4)CC3[C@](C)(OC(C)=O)CC[C@@H]12 (some centres undefined) | 62.58 | 9.14 | 22.8 | 6.7 | > 100 | 
C=C1C(=O)O[C@@H]2C3=C(C)[C@@H](OC(=O)/C=C/c4ccc(F)cc4)CC3[C@](C)(OC(C)=O)CC[C@@H]12 (some centres undefined) | 67.53 | 9.98 | 12.2 | 5.8 | > 100 | 
C=C1C(=O)O[C@@H]2C3=C(C)[C@@H](OC(=O)c4ccc(I)cc4)CC3[C@](C)(OC(C)=O)CC[C@@H]12 (some centres undefined) | 63.11 | 7.57 | 9 | 4.18 | 36.5 | 
C=C1C(=O)O[C@@H]2C3=C(C)[C@@H](OC(=O)c4ccc(OC(F)(F)F)cc4)CC3[C@](C)(OC(C)=O)CC[C@@H]12 (some centres undefined) | 69.25 | 7.54 | 11.3 | 6.1 | 36.8 | 
C=C1C(=O)O[C@@H]2C3=C(C)[C@@H](OC(=O)c4ccc(CCCCC)cc4)CC3[C@](C)(OC(C)=O)CC[C@@H]12 (some centres undefined) | 58.08 | 10.8 | 7.19 | 18.7 | 38.5 | 
C=C1C(=O)O[C@@H]2C3=C(C)[C@@H](OC(=O)c4ccc(C(F)(F)F)cc4)CC3[C@](C)(OC(C)=O)CC[C@@H]12 (some centres undefined) | 72.42 | 5.63 | 5.64 | 5.49 | 41.1 | 
C=C1C(=O)O[C@@H]2C3=C(C)[C@@H](OC(=O)/C=C/c4ccc(OCC)cc4)CC3[C@](C)(OC(C)=O)CC[C@@H]12 (some centres undefined) | 49.75 |  |  |  |  | 
C=C1C(=O)O[C@@H]2C3=C(C)[C@@H](OC(=O)c4ccc(OC)cc4)CC3[C@](C)(OC(C)=O)CC[C@@H]12 (some centres undefined) | 53.03 | 12.2 | 22.3 | 8.93 | > 100 | 
C=C1C(=O)O[C@@H]2C3=C(C)[C@@H](O)CC3[C@](C)(OC(C)=O)CC[C@@H]12 (some centres undefined) | 32.02 |  |  |  |  | 
C=C1C(=O)O[C@@H]2C3=C(C)[C@@H](OC(=O)/C=C/c4ccc(C#N)cc4)CC3[C@](C)(OC(C)=O)CC[C@@H]12 (some centres undefined) | 48.53 |  |  |  |  | 
C=C1C(=O)O[C@@H]2C3=C(C)[C@@H](OC(=O)c4ccc(Br)cc4)CC3[C@](C)(OC(C)=O)CC[C@@H]12 (some centres undefined) | 71.06 | 7.41 | 13.7 | 6.54 | 51.9 | 
